Assay results published in ChEMBL document CHEMBL4665899, “Exploring the Chemical Space of Benzothiazole-Based DNA Gyrase B Inhibitors” (ACS Med Chem Lett, 2020).
In brackets after ≈: the same amount, converted by molar mass.

Key:
DNA gyrase [1] = target: DNA gyrase (Escherichia coli, UniProt P0AES4+P0AES6); test: Inhibition of Escherichia coli DNA gyrase using relaxed pNO1 plasmid DNA as substrate incubated for 30 mins by fluorescence assay; type: protein-complex assay
[2] = target: DNA gyrase (Staphylococcus aureus) (UniProt P0A0K8+P20831); test: Inhibition of Staphylococcus aureus DNA gyrase assessed as enzyme residual activity at 10 uM using relaxed pNO1 plasmid DNA as substrate incubated for 30 mins by fluorescence assay relative to control; type: protein-complex assay
Chain of DNA gyrase (Staphylococcus aureus) (P0A0K8 2-644 limits assumed): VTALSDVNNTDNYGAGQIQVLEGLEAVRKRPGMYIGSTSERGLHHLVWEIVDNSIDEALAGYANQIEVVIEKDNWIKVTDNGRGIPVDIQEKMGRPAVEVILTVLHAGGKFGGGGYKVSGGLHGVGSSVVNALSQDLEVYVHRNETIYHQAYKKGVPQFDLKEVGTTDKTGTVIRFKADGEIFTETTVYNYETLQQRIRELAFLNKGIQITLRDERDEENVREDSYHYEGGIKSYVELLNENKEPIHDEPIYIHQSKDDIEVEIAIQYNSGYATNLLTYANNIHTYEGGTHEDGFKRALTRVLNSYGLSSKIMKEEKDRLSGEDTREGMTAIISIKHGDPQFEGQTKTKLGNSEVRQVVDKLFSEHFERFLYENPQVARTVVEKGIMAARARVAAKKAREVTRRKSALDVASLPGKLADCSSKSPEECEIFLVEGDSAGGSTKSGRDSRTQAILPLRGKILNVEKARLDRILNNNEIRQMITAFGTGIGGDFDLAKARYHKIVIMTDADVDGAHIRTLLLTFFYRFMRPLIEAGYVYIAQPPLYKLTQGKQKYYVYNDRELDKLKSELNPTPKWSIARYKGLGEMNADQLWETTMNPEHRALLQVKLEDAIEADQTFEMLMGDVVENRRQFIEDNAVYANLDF
Chain of DNA gyrase (Staphylococcus aureus) (P20831 whole entry partner): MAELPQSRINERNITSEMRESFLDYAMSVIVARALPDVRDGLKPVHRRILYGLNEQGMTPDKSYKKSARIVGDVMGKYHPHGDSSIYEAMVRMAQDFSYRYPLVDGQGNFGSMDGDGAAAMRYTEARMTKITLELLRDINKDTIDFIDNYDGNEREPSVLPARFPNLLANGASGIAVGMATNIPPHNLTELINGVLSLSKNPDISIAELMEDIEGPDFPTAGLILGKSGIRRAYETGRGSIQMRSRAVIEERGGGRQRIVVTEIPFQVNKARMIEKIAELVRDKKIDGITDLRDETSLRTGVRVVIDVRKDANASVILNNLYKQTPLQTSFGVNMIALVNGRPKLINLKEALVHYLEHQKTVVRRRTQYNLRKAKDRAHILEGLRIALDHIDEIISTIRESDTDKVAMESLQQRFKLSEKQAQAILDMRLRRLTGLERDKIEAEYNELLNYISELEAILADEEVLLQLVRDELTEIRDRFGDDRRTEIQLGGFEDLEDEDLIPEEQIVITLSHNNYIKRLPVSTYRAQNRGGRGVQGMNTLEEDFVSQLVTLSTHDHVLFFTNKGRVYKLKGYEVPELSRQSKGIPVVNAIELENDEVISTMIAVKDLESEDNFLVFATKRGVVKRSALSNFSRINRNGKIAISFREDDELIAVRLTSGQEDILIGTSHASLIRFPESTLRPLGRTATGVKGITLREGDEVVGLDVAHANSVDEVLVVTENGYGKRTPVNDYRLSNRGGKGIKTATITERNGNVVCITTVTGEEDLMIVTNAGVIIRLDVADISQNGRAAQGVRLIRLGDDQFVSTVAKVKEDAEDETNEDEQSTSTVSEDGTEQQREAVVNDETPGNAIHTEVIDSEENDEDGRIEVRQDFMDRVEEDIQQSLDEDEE

Escherichia coli [3] = test: Inhibition of Escherichia coli DNA topoisomerase 4 assessed as enzyme residual activity at 10 uM using supercoiled pNO1 plasmid DNA as substrate incubated for 30 mins by fluorescence assay relative to control
[4] = target: Topoisomerase IV (Staphylococcus aureus) (UniProt P0C1U9+P0C1S7); test: Inhibition of Staphylococcus aureus DNA topoisomerase 4 assessed as enzyme residual activity at 10 uM using supercoiled pNO1 plasmid DNA as substrate incubated for 30 mins by fluorescence assay relative to control; type: protein-complex assay
DNA gyrase [5] = target: DNA gyrase (Staphylococcus aureus, UniProt P0A0K8+P20831); test: Inhibition of Staphylococcus aureus DNA gyrase using relaxed pNO1 plasmid DNA as substrate incubated for 30 mins by fluorescence assay; type: protein-complex assay
Chain of DNA gyrase (Staphylococcus aureus, UniProt P0A0K8+P20831) (P0A0K8 whole entry): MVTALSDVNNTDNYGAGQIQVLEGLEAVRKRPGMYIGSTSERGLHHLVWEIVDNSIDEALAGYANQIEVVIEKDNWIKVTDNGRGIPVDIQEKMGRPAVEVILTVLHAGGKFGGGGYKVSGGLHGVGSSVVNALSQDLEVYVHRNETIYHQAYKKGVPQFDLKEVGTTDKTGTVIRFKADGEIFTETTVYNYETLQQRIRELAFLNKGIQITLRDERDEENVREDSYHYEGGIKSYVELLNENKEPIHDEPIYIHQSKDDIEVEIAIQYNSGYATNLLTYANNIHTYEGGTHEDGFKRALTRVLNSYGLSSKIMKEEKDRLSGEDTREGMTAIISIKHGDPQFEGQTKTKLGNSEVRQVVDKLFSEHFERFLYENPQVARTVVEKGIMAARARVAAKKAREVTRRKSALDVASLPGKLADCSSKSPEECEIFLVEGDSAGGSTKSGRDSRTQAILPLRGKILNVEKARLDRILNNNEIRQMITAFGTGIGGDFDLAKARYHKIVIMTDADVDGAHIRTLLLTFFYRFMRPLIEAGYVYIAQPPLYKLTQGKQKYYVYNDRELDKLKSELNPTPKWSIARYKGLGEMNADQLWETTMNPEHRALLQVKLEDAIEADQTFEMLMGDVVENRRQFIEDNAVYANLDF
Chain of DNA gyrase (Staphylococcus aureus, UniProt P0A0K8+P20831) (P20831 whole entry): as the sequence (P20831 whole entry partner) above

[6] = Inhibition of Escherichia coli DNA topoisomerase 4 using supercoiled pNO1 plasmid DNA as substrate incubated for 30 mins by fluorescence assay
Topoisomerase IV = Topoisomerase IV (Staphylococcus aureus, UniProt P0C1S7+P0C1U9); test: Inhibition of Staphylococcus aureus DNA topoisomerase 4 using supercoiled pNO1 plasmid DNA as substrate incubated for 30 mins by fluorescence assay; type: protein-complex assay
Chain of Topoisomerase IV (P0C1U9 whole entry): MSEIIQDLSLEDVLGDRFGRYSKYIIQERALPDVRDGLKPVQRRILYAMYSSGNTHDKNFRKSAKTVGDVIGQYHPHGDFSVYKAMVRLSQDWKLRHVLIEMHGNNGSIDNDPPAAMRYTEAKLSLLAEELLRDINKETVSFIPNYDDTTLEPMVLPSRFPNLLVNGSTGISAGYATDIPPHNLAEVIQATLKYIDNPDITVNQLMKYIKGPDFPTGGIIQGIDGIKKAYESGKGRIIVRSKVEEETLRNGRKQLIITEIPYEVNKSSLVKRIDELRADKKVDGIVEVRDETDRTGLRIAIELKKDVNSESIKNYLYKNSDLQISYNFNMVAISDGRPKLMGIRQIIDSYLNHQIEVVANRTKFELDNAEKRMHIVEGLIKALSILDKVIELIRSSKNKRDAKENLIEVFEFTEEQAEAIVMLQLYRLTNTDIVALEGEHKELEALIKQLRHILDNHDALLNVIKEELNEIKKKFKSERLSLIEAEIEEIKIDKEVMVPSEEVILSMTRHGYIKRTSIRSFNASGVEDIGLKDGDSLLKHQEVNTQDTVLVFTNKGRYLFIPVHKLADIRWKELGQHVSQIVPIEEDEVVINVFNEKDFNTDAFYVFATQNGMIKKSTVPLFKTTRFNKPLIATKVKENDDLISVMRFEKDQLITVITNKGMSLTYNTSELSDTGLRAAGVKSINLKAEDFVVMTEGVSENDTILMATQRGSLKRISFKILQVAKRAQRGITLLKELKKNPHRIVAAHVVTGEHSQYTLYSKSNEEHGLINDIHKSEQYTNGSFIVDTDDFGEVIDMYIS
Chain of Topoisomerase IV (P0C1S7 whole entry): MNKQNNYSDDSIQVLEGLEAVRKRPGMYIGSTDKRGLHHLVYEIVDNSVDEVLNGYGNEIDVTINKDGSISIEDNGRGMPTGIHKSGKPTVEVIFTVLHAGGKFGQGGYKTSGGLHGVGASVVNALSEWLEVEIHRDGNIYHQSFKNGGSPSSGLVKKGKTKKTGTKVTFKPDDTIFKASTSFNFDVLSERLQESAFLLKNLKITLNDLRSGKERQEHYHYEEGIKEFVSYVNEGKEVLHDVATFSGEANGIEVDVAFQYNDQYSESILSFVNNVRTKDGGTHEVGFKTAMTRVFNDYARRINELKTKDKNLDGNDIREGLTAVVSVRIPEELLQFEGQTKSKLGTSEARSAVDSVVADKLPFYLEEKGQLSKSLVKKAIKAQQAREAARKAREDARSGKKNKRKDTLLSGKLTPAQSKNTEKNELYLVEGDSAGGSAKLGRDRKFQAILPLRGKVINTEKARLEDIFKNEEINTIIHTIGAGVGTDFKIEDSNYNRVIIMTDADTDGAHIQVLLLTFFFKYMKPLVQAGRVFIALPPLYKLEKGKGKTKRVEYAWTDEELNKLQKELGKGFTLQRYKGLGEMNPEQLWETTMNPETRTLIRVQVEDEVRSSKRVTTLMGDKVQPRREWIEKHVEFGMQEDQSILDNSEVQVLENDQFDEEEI

Enterococcus faecalis = test: Antibacterial activity against Enterococcus faecalis ATCC 29212 assessed as minimum inhibitory concentration required for >=90% inhibition of bacterial growth after 24 hrs by broth microdilution method; type: functional
Procedure, shortened: (§1)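 Strains were grown from cation-adjusted Mueller-Hinton agar slants into cation-adjusted MH broth at 37°C for 16-20 h at 100 rpm. Broth microdilution followed CLSI guidelines, with a final inoculum of 5×10^5 CFU/mL mixed 1:1 with compound in MH broth and incubated for 24 h at 37°C. Growth was read as A620 and expressed as percentage inhibition relative to untreated controls. Each plate included a ciprofloxacin positive control.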

Escherichia coli [7] = test: Antibacterial activity against Escherichia coli ATCC 25922 assessed as minimum inhibitory concentration required for >=90% inhibition of bacterial growth measured after 24 hrs by broth microdilution method; type: functional
Procedure, shortened: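 Cation-adjusted Mueller Hinton broth culture grown 16-20 h at 37°C with 100 rpm shaking. CLSI broth microdilution at a final inoculum of 5×10^5 CFU/mL, 8 concentrations from […], incubated 24 h at 37°C. A620 read and growth inhibition expressed as % of untreated controls. Ciprofloxacin positive control on every plate; n = 3.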

Pseudomonas aeruginosa = test: Antibacterial activity against Pseudomonas aeruginosa ATCC 27853 assessed as minimum inhibitory concentration required for >=90% inhibition of bacterial growth measured after 24 hrs by broth microdilution method; type: functional; procedure, shortened: as §1
Staphylococcus aureus = test: Antibacterial activity against Staphylococcus aureus ATCC 29213 assessed as minimum inhibitory concentration required for >=90% inhibition of bacterial growth measured after 24 hrs by broth microdilution method; type: functional; procedure, shortened: as §1
Escherichia coli [8] = test: Antibacterial activity against outer membrane impaired Escherichia coli JD17464 harboring lpxC mutant assessed as minimum inhibitory concentration required for >=90% inhibition of bacterial growth measured after 24 hrs by broth microdilution method; type: functional
Escherichia coli [9] = test: Antibacterial activity against efflux pump defective Escherichia coli JW5503 harbouring tolC mutant assessed as minimum inhibitory concentration required for >=90% inhibition of bacterial growth measured after 24 hrs by broth microdilution method; type: functional

Structure (SMILES)	IC50 (DNA gyrase [1]) [nM]	Activity [2] [%]	Activity (Escherichia coli [3]) [%]	Activity [4] [%]	IC50 (DNA gyrase [5]) [nM]	IC50 [6] [nM]	IC50 (Topoisomerase IV) [nM]	MIC (Enterococcus faecalis) [µM]	MIC (Escherichia coli [7]) [µM]	MIC (Pseudomonas aeruginosa) [µM]	MIC (Staphylococcus aureus) [µM]	MIC (Escherichia coli [8]) [µM]	MIC (Escherichia coli [9]) [µM]
Cc1[nH]c(C(=O)Nc2nc3ccc(N)cc3s2)c(Cl)c1Cl	16000	60	100	100	–	–	–	–	–	–	–	–	–
CC(=O)Nc1ccc2nc(NC(=O)c3[nH]c(C)c(Cl)c3Cl)sc2c1	9.5	–	–	–	400	4600	1600	3.13 (≈ 1.2 µg/mL)	> 50	> 50	> 50	> 50	0.78 (≈ 0.299 µg/mL)
Cc1[nH]c(C(=O)Nc2nc3ccc(NC(=O)CCNC(=O)OC(C)(C)C)cc3s2)c(Cl)c1Cl	110	–	100	100	780	–	–	> 50	> 50	> 50	> 50	> 50	> 50
Cc1[nH]c(C(=O)Nc2nc3ccc(NC(=O)C(=O)O)cc3s2)c(Cl)c1Cl	–	–	–	–	–	75	290	> 50	–	> 50	> 50	> 50	–
O=C(O)C(=O)Nc1ccc2nc(NC(=O)c3cc(Br)c(Br)[nH]3)sc2c1	–	–	–	–	–	–	10000	–	–	–	–	–	–
O=C(O)c1cn(C2CC2)c2cc(N3CCNCC3)c(F)cc2c1=O [CIPROFLOXACIN]	–	–	–	–	–	–	–	–	0.05 (≈ 0.0166 µg/mL)	–	–	–	–
CC(=O)Nc1nc2ccc(NC(=O)c3[nH]c(C)c(Cl)c3Cl)cc2s1	66	–	100	100	35400	–	–	> 50	> 50	> 50	> 50	> 50	> 50
Cc1[nH]c(C(=O)Nc2nc3ccc(NC(=O)CN)cc3s2)c(Cl)c1Cl	280	–	100	100	380	–	–	6.25 (≈ 2.49 µg/mL)	> 50	> 50	25 (≈ 9.96 µg/mL)	> 50	3.13 (≈ 1.25 µg/mL)
Cc1[nH]c(C(=O)Nc2ccc3nc(NC(=O)C(=O)O)sc3c2)c(Cl)c1Cl	29	–	–	–	250	6400	910	> 50	–	> 50	> 50	> 50	–
Cc1[nH]c(C(=O)Nc2nc3ccc(NC(=O)CCN)cc3s2)c(Cl)c1Cl	110	–	–	–	1500	10000	290	12.5 (≈ 5.15 µg/mL)	> 50	> 50	> 50	> 50	12.5 (≈ 5.15 µg/mL)
Cc1[nH]c(C(=O)Nc2nc3ccc(NC(=O)c4ccncc4)cc3s2)c(Cl)c1Cl	2500	100	100	100	–	–	–	> 50	> 50	> 50	> 50	> 50	> 50
Cc1[nH]c(C(=O)Nc2nc3ccc(NC(N)=O)cc3s2)c(Cl)c1Cl	26	–	–	–	1300	5200	5800	> 50	> 50	> 50	> 50	> 50	1.56 (≈ 0.599 µg/mL)
CCOC(=O)C(=O)Nc1ccc2nc(NC(=O)c3[nH]c(C)c(Cl)c3Cl)sc2c1	48	100	100	100	–	–	–	> 50	> 50	> 50	> 50	> 50	50 (≈ 22.1 µg/mL)
COC(=O)CC(=O)Nc1nc2ccc(NC(=O)c3[nH]c(C)c(Cl)c3Cl)cc2s1	200	59	100	48	–	–	–	> 50	> 50	> 50	> 50	> 50	1.56 (≈ 0.688 µg/mL)
CCOC(=O)C(=O)Nc1ccc2nc(NC(=O)c3cc(Br)c(Br)[nH]3)[nH]c2c1	4000	100	100	100	–	–	–	> 50	> 50	> 50	> 50	> 50	> 50
CCOC(=O)C(=O)Nc1nc2ccc(NC(=O)c3[nH]c(C)c(Cl)c3Cl)cc2s1	290	69	100	100	–	–	–	> 50	> 50	> 50	> 50	> 50	> 50
O=C(O)CC(=O)Nc1ccc2nc(NC(=O)c3cc(Br)c(Br)[nH]3)[nH]c2c1	1500	100	100	100	–	–	–	> 50	> 50	> 50	> 50	> 50	> 50
COC(=O)CC(=O)Nc1ccc2nc(NC(=O)c3cc(Br)c(Br)[nH]3)[nH]c2c1	7000	100	100	100	–	–	–	> 50	> 50	> 50	> 50	> 50	> 50
O=C(O)C(=O)Nc1ccc2nc(NC(=O)c3cc(Br)c(Br)[nH]3)[nH]c2c1	600	–	–	–	80000	12000	31000	> 50	–	> 50	> 50	> 50	–
Cc1[nH]c(C(=O)Nc2nc3ccc(NC(=O)CNC(=O)OC(C)(C)C)cc3s2)c(Cl)c1Cl	29	–	60	100	260	–	–	3.13 (≈ 1.56 µg/mL)	> 50	> 50	> 50	> 50	0.78 (≈ 0.389 µg/mL)
